Format in all cases: ADME
The target of data set [1] is Cytochrome P450 3A5 (Homo sapiens, UniProt P20815). In words: Activity of human CYP3A5 expressed in microsomes isolated from baculovirus infected insect cell assessed as enzyme-mediated 5-(4-((6-methoxy-1H-benzo[d]imidazol-2-yl)methoxy)benzyl)thiazolidine-2,4-dione formation at 20 uM after 2 hrs by radio-HPLC/LC-MS/MS analysis in presence of NADPH-generating system and NADPH-generating system/SAM. The method, boiled down: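 cDNA-expressed human CYP3A5 in baculovirus-insect-cell microsomes (1 mg/ml protein) was incubated with [¹⁴C]rivoglitazone (20 μM) in 50 mM potassium phosphate (pH 7.4) or 100 mM Tris-HCl (pH 7.5). NADPH-generating system: 2 mM NADP⁺, 20 mM glucose 6-phosphate, 2 units/ml G6PDH, 10 mM MgCl₂. Incubation ran 2 h at 37°C with shaking; insect-cell control supersomes served as control. Acetonitrile stop, supernatant concentrated, then radio-HPLC, LC-MS and LC-MS/MS.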
Chain of Cytochrome P450 3A5 (P20815 whole entry): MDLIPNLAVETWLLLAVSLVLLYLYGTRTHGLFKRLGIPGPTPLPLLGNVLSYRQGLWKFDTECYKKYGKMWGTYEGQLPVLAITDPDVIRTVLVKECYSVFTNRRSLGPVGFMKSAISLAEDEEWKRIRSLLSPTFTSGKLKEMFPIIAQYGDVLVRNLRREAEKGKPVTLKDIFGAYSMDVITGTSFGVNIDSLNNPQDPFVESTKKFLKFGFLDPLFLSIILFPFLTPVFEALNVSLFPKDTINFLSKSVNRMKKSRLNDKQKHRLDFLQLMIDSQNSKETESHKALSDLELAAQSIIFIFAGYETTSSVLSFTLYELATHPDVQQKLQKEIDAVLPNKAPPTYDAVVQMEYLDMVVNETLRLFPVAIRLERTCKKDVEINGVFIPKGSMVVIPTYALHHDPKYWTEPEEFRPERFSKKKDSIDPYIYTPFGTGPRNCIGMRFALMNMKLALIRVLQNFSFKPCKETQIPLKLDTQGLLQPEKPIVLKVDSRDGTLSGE

Data set [2] relates to Liver microsome. In words: Drug metabolism in human liver microsomes assessed as formation of 3-(4-((6-methoxy-1-methyl-1H-benzo[d]imidazol-2-yl)methoxy)phenyl)-2-(methylsulfinyl)propanamide at 20 uM after 2 hrs by radio-HPLC/LC-MS/MS analysis in presence of NADPH-generating system/SAM. On the technique in general: Liver microsomes are vesicles of endoplasmic reticulum, rich in cytochrome P450 enzymes.

Data set [3] concerns the target Cytochrome P450 3A4 (Homo sapiens, UniProt P08684). In words: Activity of human CYP3A4 expressed in microsomes isolated from baculovirus infected insect cell assessed as enzyme-mediated 5-hydroxy-5-(4-((6-methoxy-1-methyl-1H-benzo[d]imidazol-2-yl)methoxy)benzyl)thiazolidine-2,4-dione formation at 20 uM after 2 hrs by radio-HPLC/LC-MS/MS analysis in presence of NADPH-generating system and NADPH-generating system/SAM.

For data set [4], the target named is T1, Cytochrome P450 1A2 (Homo sapiens, UniProt P05177).
T1 sequence (P05177 whole entry): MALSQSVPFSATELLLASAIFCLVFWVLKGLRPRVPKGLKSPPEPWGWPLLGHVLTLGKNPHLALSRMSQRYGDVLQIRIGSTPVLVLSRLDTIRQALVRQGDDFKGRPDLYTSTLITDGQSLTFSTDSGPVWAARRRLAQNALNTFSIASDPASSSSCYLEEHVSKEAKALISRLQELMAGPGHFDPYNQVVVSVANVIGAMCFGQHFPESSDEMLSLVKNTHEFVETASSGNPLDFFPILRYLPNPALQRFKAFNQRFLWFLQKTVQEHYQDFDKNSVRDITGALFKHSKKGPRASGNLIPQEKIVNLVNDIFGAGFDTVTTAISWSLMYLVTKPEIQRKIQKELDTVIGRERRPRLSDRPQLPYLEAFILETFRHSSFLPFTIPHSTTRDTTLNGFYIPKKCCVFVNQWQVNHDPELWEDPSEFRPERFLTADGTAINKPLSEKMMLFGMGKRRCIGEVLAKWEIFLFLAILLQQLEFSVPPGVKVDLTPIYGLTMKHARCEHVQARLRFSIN
In words: Activity of human CYP1A2 expressed in microsomes isolated from baculovirus infected insect cell assessed as enzyme-mediated 2-((4-((2,4-dioxothiazolidin-5-yl)methyl)phenoxy)methyl)-1-methyl-1H-benzo[d]imidazol-6-yl hydrogen sulfate formation at 20 uM after 2 hrs by radio-HPLC/LC-MS/MS analysis. An outline of the steps: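 Baculovirus/insect-cell microsomes expressing single human CYPs, 1 mg/ml protein, with 50 mM potassium phosphate (pH 7.4) or 100 mM Tris-HCl (pH 7.5). NADPH-generating system: 2 mM NADP⁺, 20 mM glucose 6-phosphate, 2 units/ml G6PDH, 10 mM MgCl₂. [¹⁴C]rivoglitazone at 20 μM, 2 h at 37°C with shaking. Control used insect-cell control supersomes. Stopped with acetonitrile; supernatant concentrated under nitrogen; metabolites analysed by radio-HPLC, LC-MS and LC-MS/MS.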

Data set [5] addresses T2, UDP-glucuronosyltransferase 1A3 (Homo sapiens, UniProt P35503).
T2 sequence (P35503 whole entry): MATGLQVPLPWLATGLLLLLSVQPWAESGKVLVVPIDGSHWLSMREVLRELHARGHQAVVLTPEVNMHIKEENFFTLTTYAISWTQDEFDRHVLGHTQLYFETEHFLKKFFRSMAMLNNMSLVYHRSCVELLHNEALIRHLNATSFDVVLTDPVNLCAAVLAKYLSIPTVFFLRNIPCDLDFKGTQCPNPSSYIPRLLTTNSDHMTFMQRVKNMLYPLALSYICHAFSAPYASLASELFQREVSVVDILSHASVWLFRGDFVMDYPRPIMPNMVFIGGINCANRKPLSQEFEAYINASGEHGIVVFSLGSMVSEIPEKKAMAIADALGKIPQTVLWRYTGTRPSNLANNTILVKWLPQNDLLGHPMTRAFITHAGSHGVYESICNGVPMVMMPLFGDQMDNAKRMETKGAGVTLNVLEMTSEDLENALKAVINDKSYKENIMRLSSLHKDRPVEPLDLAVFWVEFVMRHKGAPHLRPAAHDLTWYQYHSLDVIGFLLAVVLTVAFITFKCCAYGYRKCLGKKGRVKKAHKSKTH
In words: Activity of human UGT1A3 expressed in microsomes isolated from baculovirus infected insect cell assessed as enzyme-mediated 3-(4-((6-methoxy-1-methyl-1H-benzo[d]imidazol-2-yl)methoxy)phenyl)-2-(methylsulfonyl)propanamide formation at 20 uM after 4 hrs by radio-HPLC/LC-MS/MS analysis in presence of NADPH-generating system/SAM.

Data set [6] deals with Liver microsome. In words: Drug metabolism in human liver microsomes assessed as formation of (2S,3S,4S,5R,6R)-6-((1-carboxy-2-(4-((6-methoxy-1-methyl-1H-benzo[d]imidazol-2-yl)methoxy)phenyl)ethylthio)carbonylamino)-3,4,5-trihydroxytetrahydro-2H-pyran-2-carboxylic acid at 20 uM after 4 hrs by radio-HPLC/LC-MS/MS analysis in presence of UDPGA and UDPGA/SAM.

The results in this text go back to ChEMBL document CHEMBL3526048, “In vitro metabolism of rivoglitazone, a novel peroxisome proliferator-activated receptor γ agonist, in rat, monkey, and human liver microsomes and freshly isolated hepatocytes” (Drug Metab Dispos, 2011).

Chain of Cytochrome P450 3A4 (P08684 whole entry): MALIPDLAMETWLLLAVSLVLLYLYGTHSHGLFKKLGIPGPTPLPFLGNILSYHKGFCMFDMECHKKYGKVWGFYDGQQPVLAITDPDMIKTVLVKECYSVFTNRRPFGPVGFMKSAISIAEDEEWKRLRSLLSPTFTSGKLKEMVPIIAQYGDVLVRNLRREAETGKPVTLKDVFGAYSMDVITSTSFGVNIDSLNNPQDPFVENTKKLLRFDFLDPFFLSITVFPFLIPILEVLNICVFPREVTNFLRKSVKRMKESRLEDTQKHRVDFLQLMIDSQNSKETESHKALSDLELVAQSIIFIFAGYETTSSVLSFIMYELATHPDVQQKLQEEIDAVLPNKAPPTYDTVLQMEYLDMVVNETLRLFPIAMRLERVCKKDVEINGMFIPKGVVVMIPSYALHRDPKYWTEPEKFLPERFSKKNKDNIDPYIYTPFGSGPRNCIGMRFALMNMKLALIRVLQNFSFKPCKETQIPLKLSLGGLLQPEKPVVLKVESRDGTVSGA

Consider `COc1ccc2nc(COc3ccc(C[14CH]4SC(=O)NC4=O)cc3)n(C)c2c1.Cl` (racemic), for which the Drug metabolism result is “metabolite_detected” in data set [1]; “metabolite_detected” in data set [2]; “metabolite_detected” in data set [3]; “metabolite_not_detected” in data set [4]; “metabolite_not_detected” in data set [5]; “metabolite_detected” in data set [6].
